Bioassay records as filed in PubChem BioAssay.
Shown are actives, neighbours in structure and some others; about 3.7% of the full set was active somewhere.
hERG protect = compounds protecting human hERG from proarrhythmic drug block | Q12809 | CHO-hERG, FluxOR thallium flux, dofetilide IC70 present | activation (rescue from dofetilide block), less the hit threshold, % at 10 µM | hit rate 0.51% among 310,000;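 active = activation above the mean of controls blocked by dofetilide plus 5 SD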;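 note: thallium influx through hERG after potassium depolarization seen as dye fluorescence rise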
KCNK9 inh = blocks the human KCNK9 two-pore domain potassium channel. Q9NPC2. HEK293 KCNK9, FluxOR thallium flux fluorescence; active compounds read low. B-score at 10 µM. hit rate 1.2% among 310,000. AID 488922;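 active = ratio B-score over 3 SD below the library mean, with starting fluorescence within 5 SD of its mean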;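 note: negative B-score means less thallium flux so channel inhibition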
Kir21 inh = blocks the mouse Kir2.1 inward-rectifier potassium channel | P35561 | HEK293-Kir2.1, FluxOR thallium flux fluorescence; active compounds read low | hit rate 0.85% among 310,000 | B-score at 10 µM;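 active = fluorescence ratio B-score at or below minus 3 SD of library scores, with starting-brightness B-score within 2 SD, cut at about -4.2 in these data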;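 note: channel flux triggered by added potassium and thallium sulfate stimulus; B-score of peak minus minimum fluorescence over baseline after thallium stimulus; more negative B-score means stronger Kir2.1 block with less thallium influx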
Target sequence (P35561 whole entry, looked up): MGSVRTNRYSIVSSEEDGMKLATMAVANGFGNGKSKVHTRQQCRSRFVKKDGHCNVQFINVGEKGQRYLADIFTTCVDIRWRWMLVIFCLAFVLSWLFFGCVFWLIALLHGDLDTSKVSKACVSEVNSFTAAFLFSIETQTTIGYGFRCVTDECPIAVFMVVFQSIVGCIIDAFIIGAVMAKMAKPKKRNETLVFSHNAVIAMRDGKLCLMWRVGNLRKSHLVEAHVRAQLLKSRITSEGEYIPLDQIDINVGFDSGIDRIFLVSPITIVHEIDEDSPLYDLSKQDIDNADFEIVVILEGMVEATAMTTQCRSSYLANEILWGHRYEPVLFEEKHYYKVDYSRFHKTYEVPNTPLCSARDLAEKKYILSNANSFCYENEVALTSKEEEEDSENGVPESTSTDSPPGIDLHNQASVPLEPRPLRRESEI
KCNQ1 block = inhibitors of human KCNQ1 potassium channel; P51787; CHO-K1 KCNQ1, FluxOR thallium flux fluorescence; active compounds read high; B-score at 10 µM; hit rate 1.3% among 310,000; AID 2642;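 active = compounds whose thallium flux B-score, printed positive for inhibition, exceeds three library SD while starting fluorescence stays within three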;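 note: channel opened by potassium depolarization with thallium stimulus after 20 min compound exposure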
KCNQ1 pot = potentiates or activates the human KCNQ1 potassium channel; P51787; CHO-K1 KCNQ1, thallium flux FluxOR fluorescence; active compounds read high; B-score at 10 µM; hit rate 0.35% among 310,000; AID 2648;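 active = fluorescence ratio B-score, a plate-corrected score, at least three library SD, with initial intensity B-score within 5 SD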
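Material: CHO-K1 cells stably expressing KCNQ1. Medium: assay buffer for compound exposure, DMSO matched across wells. Reagent: K+/Tl+ depolarizing stimulus. Compound dosing: single-concentration screen. Times: 37 °C overnight plating, 90-min dark dye load, 20-min compound pretreatment. Technique: FluxOR Tl+ flux fluorescence.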
KCNK3 block = human KCNK3 channel inhibition, primary screen | AID 602410 | hit rate 0.84% among 340,000 | CHO-KCNK3 thallium flux, FluxOR fluorescence; active compounds read low | B-score at 10 µM | O14649;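 active = B-score under library mean minus 4 SD, starting fluorescence ratio at most library mean plus 5 SD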;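 note: more negative B-score means stronger inhibition of thallium flux through KCNK3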
* = called active by the depositor; i = inactive; . = no result shown.

SMILES	hERG protect	KCNK9 inh	Kir21 inh	KCNQ1 block	KCNQ1 pot	KCNK3 block
O=C(NC(=S)Nc1ccccc1)c1csnn1	63*	i	1.9	i	116*	i
O=C(NCCCl)Nc1ccccc1OCCOc1ccccc1NC(=O)NCCCl	-9	-7*	1.1	i	i	i
O=C1C2C3C=CC(C4CC34)C2C(=O)N1/N=C/c1ccc(-c2ccc(F)cc2[N+](=O)[O-])o1 (configuration not stated)	8.1*	i	-0.71	i	i	i
COc1ccc(NC(=O)CSc2nc(O)cc(=O)n2-c2ccc(OC)cc2)cc1	-11	i	-0.26	i	i	i
Cc1nnc(NS(=O)(=O)c2ccc(F)cc2)s1	.	.	.	.	.	i
C=CCn1c(O)c(N=NC(=S)Nc2cccc(OC)c2)c2ccccc21	25*	i	-1.9	i	8*	i
CCN(CC)CCNC(=O)C(Oc1ccccc1)Oc1ccccc1	-8	i	-0.22	i	i	i
CN1C[C@@H]2[C@@H]3C(=O)N(Cc4ccccc4)C(=O)[C@@H]3[C@](Cc3ccccc3)(C1=O)N2C(=O)c1ccc(C(C)(C)C)cc1	.	.	.	.	.	i
COc1cccc(CNC(=O)CCC2CCCN(C(=O)c3cccnc3SC)C2)c1 (configuration not stated)	-7	i	-0.37	i	i	i
CCc1ccc(C2C(C#N)=C(N)C(C#N)(C#N)C3=CCC(C(C)(C)C)CC32)cc1 (configuration not stated)	-20	i	-6.6*	i	i	i
Cc1ccccc1C(=O)Nc1nc(=S)ss1	20*	i	-0.05	i	9*	i
Cc1ccccc1NC(=S)NC(=O)c1cc(-c2ccccc2)nc2ccccc12	3	i	0.72	i	19*	i
Cc1ccc(S(=O)(=O)N2CCCCC2CCNC(=O)C(=O)Nc2ccccc2F)cc1 (configuration not stated)	-12	i	-0.5	i	i	i
CCOC(=O)CN1C=C(c2ccc3ccccc3n2)C(C[N+](=O)[O-])c2ccccc21 (configuration not stated)	-26	i	-4.6	11*	i	i
Cn1cccc1/C=N/n1c(-c2ccccc2)n[nH]c1=S	-3	i	-1.8	i	i	i
Cc1ccc(S(=O)(=O)N2CCOCC2)cc1NC(=O)COC(=O)COc1cccc2c1OC(C)(C)C2	-10	i	-2.6	i	i	i
CCOC(=O)C1=C(C)N=c2s/c(=C/c3ccc(OCC(=O)O)cc3)c(=O)n2C1c1cc(OC)c(OC)c(OC)c1 (configuration not stated)	-7	i	0.99	i	i	i
Cc1ccc(C(C)C)c(OCCNCc2ccccc2)c1	-11	i	-8.8*	i	i	i
O=C(N/N=C/c1ccccc1)c1[nH]c2ccc(Br)cc2c1-c1ccccc1	-7	i	2.2	i	i	i
O=C(N/N=C/c1c[nH]c2ccccc12)c1sc2ccccc2c1Cl	-9	i	-0.03	i	i	i
O=C(c1ccc2c(c1)OCO2)C1CCCN(Cc2ccc(OC(F)F)cc2)C1 (configuration not stated)	-13	i	-10*	i	i	i
COc1ccc(OC)c(/C=C2\SC(N3CCCC(C)C3)=NC2=O)c1 (configuration not stated)	-13	i	-0.1	7*	i	i
CCN(C/C=C/c1ccccc1OC)Cc1ccccc1	1	i	-4.8*	i	i	i
Brc1csc(C=Nc2ccc3c(c2)OCCOCCOCCOCCO3)c1	1	i	-2.8	i	i	i
O=C(Nc1ccc([N+](=O)[O-])cn1)C1CC1	-5	i	0.89	i	i	i
SMILES	hERG protect	KCNK9 inh	Kir21 inh	KCNQ1 block	KCNQ1 pot	KCNK3 block
CCOC(=O)c1sc2ncnc(NCc3ccco3)c2c1C	16*	i	-1.2	i	37*	i
CCC(C(=O)Nc1cc(Cl)ccc1OC)c1ccccc1 (configuration not stated)	-5	-7.3*	-1.8	i	i	i
OCCN1CCN(CC(O)COc2ccc(Cl)cc2)CC1 (configuration not stated)	-4	i	0.18	i	i	i
CC(=O)Oc1ccc(N(C(C)=O)S(=O)(=O)c2ccc(C)cc2)c2ccccc12	-3	i	0.84	i	i	i
CC(C)CC(=O)N1CCN(Cc2ccccc2Cl)CC1	-13	i	0.97	i	i	i
COc1cccc(CC(=O)OC(C)C(=O)Nc2ncc(Cl)cc2Cl)c1 (configuration not stated)	-11	i	-4.5*	i	i	i
Cc1ccc(Cn2ncc3c(NN)ncnc32)cc1	-5	i	-0.49	i	15*	i
CN(C)c1ccc(/C=C/c2cc[n+](C)cc2)cc1	-15	i	-4.6	7*	i	i
Clc1ccc(OCCCNCc2ccccc2)c(Br)c1	-20	i	-16*	i	i	i
CN(C)CCNC(C(=O)Nc1cc(Cl)cc(Cl)c1)c1ccccc1 (configuration not stated)	-3	i	-1.1	i	i	i
O=C(COC(=O)c1ccc(F)cc1F)Nc1cc(S(=O)(=O)N2CCOCC2)ccc1Cl	.	.	.	.	.	i
O=C(Cn1c(=O)n(-c2ccccc2)c(=O)c2sccc21)N1CCCC1	-24	i	-3.1	6*	i	i
CSCCC(NC(=O)c1ccccc1Br)C(=O)NNC(=O)C1COc2ccccc2O1 (configuration not stated)	.	.	.	.	.	i
Cc1nc(N2CCN(c3ccccn3)CC2)c2c(C)c(C(=O)Nc3c(F)cc(F)cc3Br)sc2n1	-18	i	-0.71	6*	i	i
COc1ccc(CC(=O)Oc2ccc(C)cc2Br)cc1S(=O)(=O)N1CCOCC1	-10	i	-1.1	i	i	i
Cc1c(C(=O)N2CCc3ccccc32)oc2ccccc12	-10	i	-0.55	i	i	i
Cc1ccc2c(c1)C1CN(C)CCC1N2C(=O)Nc1ccc(Cl)cc1 (configuration not stated)	-8	i	-0.26	7*	i	i
CCOc1ccccc1NC(=O)CSc1nc2ccccc2nc1N1CCOCC1	-12	i	0.39	i	i	i
CC1COCC(C)N1C1=C(Cl)C(=O)c2ccccc2C1=O (configuration not stated)	.	.	.	.	.	-10*
O=[N+]([O-])c1ccc(CN2CCN(c3ccc(Cl)cc3)CC2)o1	-4	i	1	i	i	i
COC(=O)c1[nH]c2ccc(Br)cc2c1NC(=O)CN1CCCc2ccccc21	-3	i	-0.46	6*	i	i
CC(=O)Nc1cc(-c2nn3c(C)nnc3s2)ccc1C	-9	i	-0.23	i	i	i
COCCN(C(=S)Nc1cccc(C)c1)C(C)c1cccs1 (configuration not stated)	-3	i	0.04	i	i	i
